Screening results: PubChem, several laboratories
This is a sample that favours compounds with a hit; in the whole collection about 1.2% have one here.
GC-A act = GC-A stimulated cGMP production enhancers – HEK293 GC-A cells, cGMP TR-FRET, EC30 ANP, primary screen; Atrial natriuretic peptide receptor 1 (Homo sapiens), P16066; 0% at EC30 ANP, 100% saturating ANP; activation, % at 10 µM; actives 0.14% (n = 370,000); AID 1671463, 2021; in the data active means activation above about 40%
core dimer inh = inhibitors of HCV core protein dimerization, primary screen, biochemical, TR-FRET, high-throughput | TR-FRET GST/Flag-core106 dimerization, 1536-well | inhibition, % at 5 µM | actives 0.33% (n = 300,000) | AID 1899, 2009;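 active means inhibition above the mean of all tested compounds plus 3 SD, set per screening campaign, cut at about 45% in these data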
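assay system = GST-tagged and Flag-tagged HCV core protein residues 1-106 | controls = unlabelled core106 and no-GST-core106 wells | incubation = compound-protein-antibody incubation 4 h at 22.5 °C | probe or stimulus = Eu donor and XL665 acceptor anti-tag antibodies | read-out = % inhibition based on acceptor/donor emission ratio | signal = TR-FRET 671 and 617 nm emission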
ASAP1 inh = inhibitors of human ASAP1 ArfGAP activity, primary screen, biochemical, fluorescence polarization; ASAP1-stimulated ARF1 GTP hydrolysis, GDP FP detection; inhibition, % at 16.5 µM; actives 0.19% (n = 360,000); Arf-GAP with SH3 domain, ANK repeat and PH domain-containing protein 1 (Homo sapiens), …; in the data active means inhibition above about 25%;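 further: 0% = vehicle with enzyme and substrate and 100% = no enzyme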
Target sequence (Q9ULH1 325-724 limits assumed): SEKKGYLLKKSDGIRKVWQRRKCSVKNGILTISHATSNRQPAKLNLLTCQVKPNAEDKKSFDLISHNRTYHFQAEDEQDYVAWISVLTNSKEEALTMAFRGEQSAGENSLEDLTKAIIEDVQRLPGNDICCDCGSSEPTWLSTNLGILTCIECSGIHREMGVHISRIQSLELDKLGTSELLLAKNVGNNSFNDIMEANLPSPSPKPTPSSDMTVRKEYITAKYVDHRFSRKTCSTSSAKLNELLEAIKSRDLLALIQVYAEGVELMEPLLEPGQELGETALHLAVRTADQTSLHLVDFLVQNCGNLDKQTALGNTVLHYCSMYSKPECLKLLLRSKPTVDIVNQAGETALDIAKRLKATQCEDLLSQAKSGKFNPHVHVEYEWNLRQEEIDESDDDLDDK
CTSL1 counter = Fasciola hepatica cathepsin L1 inhibitors, primary screen, counter-screen for PFM18AAP inhibitor project, biochemical, QFRET, fluorogenic peptide substrate | recombinant F. hepatica cathepsin L1, Z-Leu-Arg-MCA fluorescence | inhibition, % at 5.96 µM | actives 0.49% (n = 300,000) | AID 1906, 2009;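 active means inhibition above the mean of all tested compounds plus 3 SD, set per screening campaign, cut at about 17% in these data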;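 further: 0% = plate median of test compound wells and 100% = 1 µM Z-Phe-Ala-diazomethylketone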
NPR2 activator = human GC-B receptor activators, primary screen, HEK293 GC-B cells, cGMP TR-FRET, EC30 CNP | Atrial natriuretic peptide receptor 2 (Homo sapiens), P20594 | 0% at EC30 CNP, 100% saturating CNP | activation, % at 10 µM | actives 0.11% (n = 370,000);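 active means activation at 10 µM reaching about 35% in either raw or pattern-adjusted values, limit read from the data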
ARFGAP1 inh = inhibitors of rat ARFGAP1 GAP activity, primary screen, biochemical, fluorescence polarization, GDP tracer. actives 0.26% (n = 360,000). ADP-ribosylation factor GTPase-activating protein 1 (Rattus norvegicus), Q62848. Arfgap1-stimulated ARF1 GTP hydrolysis, GDP FP detection. inhibition, % at 16.5 µM;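 active means inhibition above a per-plate limit, mean inhibition of low control wells plus 3 SD, cut at about 25% in these data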;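 further: 0% = DMSO wells with enzyme and 100% = wells lacking Arfgap1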
Target sequence (Q62848 1-136 limits assumed): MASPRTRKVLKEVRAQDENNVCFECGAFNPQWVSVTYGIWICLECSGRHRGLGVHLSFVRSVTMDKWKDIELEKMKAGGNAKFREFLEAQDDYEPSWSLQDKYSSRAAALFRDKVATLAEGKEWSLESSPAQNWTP
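Material: truncated rat Arfgap1 GAP domain; Incubation: compound-enzyme preincubation 20 min, reaction 120 min, detection 60 min, 25 °C; Read-out: percent inhibition of Arfgap1-stimulated GTP hydrolysis; Technique: FP, GDP Alexa 633 tracer displaced from anti-GDP antibody, 620/688 nm; Controls: No-Arfgap1 wells (100%) versus DMSO full-reaction wells (0%); Replication: single well per compound.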
ASAP1 inh confirm = ASAP1 GAP activity inhibitors, confirmation, biochemical, fluorescence polarization, human, triplicate | AID 624431, 2012 | actives 37% (n = 620) | shares compounds with ASAP1 inh | inhibition, % at 16.5 µM | ASAP1-stimulated Arf1 GTPase, GDP fluorescence polarization;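 active means mean inhibition over triplicates exceeds the hit threshold derived for the earlier primary screening run, cut at about 25% in these data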
An asterisk follows results filed as active; / = no result shown.

SMILES | GC-A act | core dimer inh | ASAP1 inh | CTSL1 counter | NPR2 activator | ARFGAP1 inh | ASAP1 inh confirm
Cc1ccc(S(=O)(=O)N2CCC(C(=O)N/N=C/c3cccnc3)CC2)cc1 | -3 | -5 | -3 | -3 | -6 | 14 | /
CC1(C)CC(=O)C2=C(C1)OC1=C(C(=O)CC(C)(C)C1)C2c1cccc([N+](=O)[O-])c1 | -9 | / | 11 | / | -7 | 8 | /
O=C(NCCN1CCN(c2ccccc2F)CC1)c1ccc2nc3ccccc3c(=O)n2c1 | 10 | / | -8 | / | -1 | -11 | /
CCn1c(NC(=O)C(C)C)c2ccccc2nc1=O | 3 | 2 | -1 | -9 | -4 | 8 | /
O=C(CN(CCc1ccccc1)C(=O)CNS(=O)(=O)c1ccc(F)cc1)NCC1CCCO1 (stereo not given) | -1 | -6 | -12 | 0 | 3 | 8 | /
COc1ccc(Nc2ncnc3sc(-c4ccccc4)cc23)cc1OC | 9 | -8 | 26* | 0 | 11 | 3 | 28*
COCCNC(=S)N=Nc1c(O)[nH]c2ccc([N+](=O)[O-])cc12 | 0 | 0 | 30* | 3 | -1 | 2 | 41*
COc1cccc(N2CCN(C(=S)Nc3ccccc3OC)CC2)c1 | 4 | -2 | -7 | -3 | 0 | 1 | /
CNC(C)C#Cc1ccc2oc3cccc(OC)c3c(=O)c2c1 (stereo not given) | 2 | 17 | -7 | -2 | 5 | 1 | /
COc1ccc(C(CNC(=O)CSc2ccccc2F)N2CCOCC2)cc1 (stereo not given) | 0 | 1 | 2 | -7 | -6 | -5 | /
COc1ccc(Nc2nc(-c3cc4cccc(OC)c4oc3=O)cs2)cc1 | 6 | 15 | 2 | 2 | -5 | -6 | /
NCCc1nnc(SCC(=O)Nc2ccc(Br)cc2)o1 | 0 | 6 | 2 | 1 | 2 | 10 | /
c1ccc(-c2cc(-c3nnc4n3N=C(c3ccc5ccccc5c3)CS4)[nH]n2)cc1 | 7 | 23 | 25* | 0 | 8 | 11 | 11
CCCCCCCCN1[C@@H](CC(=O)OCC)c2cc(C(F)(F)F)ccc2S1(=O)=O | 2 | 3 | -3 | 5 | 1 | -5 | /
O=C(COC(=O)c1ccc2c(c1)C(=O)N(c1cccc3ncccc13)C2=O)c1ccc(Cl)cc1 | 0 | 3 | 145* | -3 | 1 | 4 | 177*
COC(=O)[C@@]1(C)[C@H]2C(=O)N(C)C(=O)[C@H]2[C@H]2CN=C(SCc3ccccc3)N21 | 1 | / | 0 | / | -1 | 3 | /
COc1ccc(Br)cc1C(=O)Nc1cccc(-c2nnc(-c3ccco3)o2)c1 | 2 | 10 | 72* | 7 | -1 | 3 | 37*
COC1=C(Br)C(=O)c2nc(C)ccc2C1=O | -11 | / | 27* | / | 2 | 5 | 4
COc1ccc2oc(C(=O)OCC(=O)N3CCC(C)CC3)c(C)c2c1 | 1 | 8 | 27* | 2 | 2 | 15 | 15
CC1CCCC(C)N1/N=C/c1ccc(O)cc1 (stereo not given) | 1 | 8 | -2 | -7 | 0 | -3 | /
CC(=O)c1cccc(NC(=O)CSc2ccc(-c3ccco3)nn2)c1 | 1 | 10 | 11 | 4 | 0 | -5 | /
C=CCn1c(C)cc(-c2csc(NC)n2)c1C | 3 | / | 26* | / | 2 | 0 | 5
CC(Oc1ccccc1)C(=O)N1CCC2(CC1)Oc1ccc(F)cc1C(=O)C21CC(c2cccnc2)=NO1 (stereo not given) | 2 | -4 | 26* | -1 | 0 | 15 | 5
Cc1ccc(C)c(S(=O)(=O)/N=C2\C=C(NS(=O)(=O)c3ccccc3)C(=O)c3ccccc32)c1 | -9 | -4 | -13 | 4 | -4 | 5 | /
CCOC(=O)C(CC(=O)c1ccccc1)CC(=O)c1ccccc1 | -3 | / | -14 | / | -2 | 10 | /
SMILES | GC-A act | core dimer inh | ASAP1 inh | CTSL1 counter | NPR2 activator | ARFGAP1 inh | ASAP1 inh confirm
CCOc1cc(C2CC(=O)N3CN(C4CCCCC4)CSC3=C2C#N)ccc1O (stereo not given) | 1 | -5 | 26* | 80* | 1 | -15 | 3
O=[N+]([O-])c1ccc(/C=N/Nc2ccnc3cc(Cl)ccc23)o1 | 0 | 37 | 5 | 1 | -2 | 3 | /
COc1cccc(/C=C/c2nc(C#N)c(NCC(C)C)o2)c1 | 5 | -11 | 29* | 6 | -8 | 1 | 15
N#Cc1c(-c2ccc(Cl)cc2)ccn2nc(C3CCCCC3)nc12 | 11 | 17 | 27* | -1 | 3 | 0 | 5
CN(C(=O)CN1C(=O)/C(=C/c2ccccc2Cl)SC1=S)C1CCS(=O)(=O)C1 (stereo not given) | 8 | -1 | 12 | 2 | -3 | -13 | /
C[C@H]1C=C(C(=O)N2CCOCC2)O[C@@H](OCc2ccc(CO)cc2)C1 | -1 | -8 | -4 | 1 | 10 | 5 | /
CCCNC(=O)C1(C)CCN(Cc2ccc(-n3ccnc3)cc2)C1 (stereo not given) | 3 | / | 26* | / | 0 | 3 | 2
COc1ccc(N(C)S(=O)(=O)c2cccc(C(=O)NCc3ccc4c(c3)OCO4)c2)cc1 | -2 | 9 | 25* | 3 | -3 | 4 | 6
O=C1C=C(Nc2cccnc2)c2ccccc2C1=O | -4 | / | 26* | / | -1 | -7 | 12
CC(C)n1c(NCc2cc(Cl)ccc2O)nc2ccccc21 | -20 | -1 | 26* | -2 | -21 | 6 | 14
CC(C)(C)c1nc(N2CCN(C(=O)c3ccco3)CC2)c2nnn(Cc3ccccc3)c2n1 | 2 | 10 | 49* | -1 | 8 | 14 | 3
O=c1c2ccccc2nc(/C=C/c2cc(Br)ccc2O)n1CCO | 13 | 1 | 27* | -3 | -1 | 4 | 9
